Assay results: ChEMBL document CHEMBL4354797, “Novel Pyrazolo[4,3- d]pyrimidine as Potent and Orally Active Inducible Nitric Oxide Synthase (iNOS) Dimerization Inhibitor with Efficacy in Rheumatoid Arthritis Mouse Model” (J Med Chem, 2019)
Active and inactive are the calls of the source. The calls are words filed in the database; no cut-off is given here.

How the values were obtained:
RAW264.7 [1] = assay: Cytotoxicity against LPS-induced mouse RAW264.7 cells assessed as reduction in cell viability; assay type: cell-based
RAW264.7 [2] = assay: Antiinflammatory activity in mouse RAW264.7 cells assessed as inhibition of LPS-induced NO production at 10 uM preincubated for 1 hr followed by LPS addition and measured after 24 hrs by Griess reagent-based assay relative to control; assay type: functional
Outline: (§1)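 RAW 264.7 cells pretreated with compound for 1 h, then LPS 1 µg/mL for 24 h. Single-point inhibition at 10 µM. IC50 by regression of inhibition over several concentrations. At least three independent experiments.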

[3] = molecular target: T1, Nitric oxide synthase, inducible (Mus musculus, UniProt P29477); assay: Inhibition of iNOS in LPS-stimulated mouse RAW 264.7 cells preincubated for 1 hr followed by LPS-stimulation and measured after 6 hrs by fluorescence based assay
T1 sequence (P29477 whole entry): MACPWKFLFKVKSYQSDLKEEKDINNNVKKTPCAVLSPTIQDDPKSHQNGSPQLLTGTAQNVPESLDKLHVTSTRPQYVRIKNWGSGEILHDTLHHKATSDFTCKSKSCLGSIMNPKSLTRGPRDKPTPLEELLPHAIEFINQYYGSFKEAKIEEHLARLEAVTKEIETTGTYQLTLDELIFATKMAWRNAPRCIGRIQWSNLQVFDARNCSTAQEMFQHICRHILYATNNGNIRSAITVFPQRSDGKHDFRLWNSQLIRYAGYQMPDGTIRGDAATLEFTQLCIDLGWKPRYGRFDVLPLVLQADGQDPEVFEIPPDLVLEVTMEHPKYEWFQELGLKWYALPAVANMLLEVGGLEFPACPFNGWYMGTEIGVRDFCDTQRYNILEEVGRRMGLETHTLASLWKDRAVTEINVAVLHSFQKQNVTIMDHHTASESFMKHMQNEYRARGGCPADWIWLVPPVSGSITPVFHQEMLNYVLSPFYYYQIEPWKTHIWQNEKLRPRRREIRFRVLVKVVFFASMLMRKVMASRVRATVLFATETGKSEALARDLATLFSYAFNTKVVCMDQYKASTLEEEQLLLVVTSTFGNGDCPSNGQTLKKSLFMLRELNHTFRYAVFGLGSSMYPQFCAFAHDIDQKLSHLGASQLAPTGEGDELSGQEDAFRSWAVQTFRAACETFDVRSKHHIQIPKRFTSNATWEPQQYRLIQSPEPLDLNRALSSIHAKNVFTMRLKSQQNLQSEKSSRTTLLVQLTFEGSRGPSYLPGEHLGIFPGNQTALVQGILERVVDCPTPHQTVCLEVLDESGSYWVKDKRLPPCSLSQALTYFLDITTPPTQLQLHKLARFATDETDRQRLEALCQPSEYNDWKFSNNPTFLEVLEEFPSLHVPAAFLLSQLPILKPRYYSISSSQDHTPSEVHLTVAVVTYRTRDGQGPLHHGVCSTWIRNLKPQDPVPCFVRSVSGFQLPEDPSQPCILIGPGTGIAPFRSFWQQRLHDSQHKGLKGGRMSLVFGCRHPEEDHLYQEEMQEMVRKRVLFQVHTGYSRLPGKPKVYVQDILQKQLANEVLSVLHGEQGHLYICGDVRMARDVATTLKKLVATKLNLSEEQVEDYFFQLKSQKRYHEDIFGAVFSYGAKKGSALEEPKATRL
Outline: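 Inhibition calculated relative to LPS-stimulated and unstimulated controls. IC50 obtained by regression of inhibition rates at several concentrations. Indomethacin served as positive control.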

RAW264.7 [4] = assay: Cytotoxicity against mouse RAW264.7 cells assessed as reduction in cell viability; assay type: cell-based
RAW264.7 [5] = assay: Antiinflammatory activity in mouse RAW264.7 cells assessed as inhibition of LPS-induced NO production preincubated for 1 hr followed by LPS addition and measured after 24 hrs by Griess reagent-based assay; assay type: functional, cell-based; outline: as §1
Rattus norvegicus [6] = assay: Antiinflammatory activity in ig dosed CFA-induced Sprague-Dawley rat model of arthritis assessed as reduction in NO level in serum administered daily for 28 days starting from 14 days post-immunization; assay type: functional, organism-based
Outline: (§2)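 Serum NO, TNF-α, IL-1β and IL-6 measured in adjuvant-arthritic rats given intragastric dosing once daily, days 14–28 after immunization (test agent 40 or 80 mg/kg; aspirin 50 mg/kg), compared with untreated arthritic and normal rats. n=5 per group, mean±s.d.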

RAW264.7 [7] = assay: Inhibition of iNOS expression in LPS-induced mouse RAW264.7 cells at 1 to 4 uM preincubated for 1 hr followed by LPS-stimulation by Western blot analysis; assay type: functional, cell-based
Outline: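 RAW 264.7 cells pretreated with the indicated compound concentrations for 1 h, then LPS 1 µg/mL for 24 h. iNOS protein assessed by Western blot on 8% SDS-PAGE, with β-actin as loading control. At least three independent experiments, each in duplicate.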

Rattus norvegicus [8] = assay: Antiarthritic activity in Sprague-Dawley rat model of arthritis assessed as inhibition of CFA-induced cartilage destruction at 80 mg/kg, ig administered daily for 28 days starting from 14 days post-immunization and measured every 3 days by H and E staining based histopathological analysis; assay type: functional, organism-based
Outline: (§3)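 Knee joints of adjuvant-arthritic rats were taken after intragastric dosing once daily, days 14–28 post-immunization (test agent 40 or 80 mg/kg; aspirin 50 mg/kg). Sections stained with H&E were scored by microscopy for synovial hyperplasia, inflammatory cell infiltration and bone/cartilage destruction, against normal and untreated arthritic rats.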

Rattus norvegicus [9] = assay: Antiinflammatory activity in ig dosed CFA-induced Sprague-Dawley rat model of arthritis assessed as reduction in TNF-alpha level in serum administered daily for 28 days starting from 14 days post-immunization; assay type: functional, organism-based; outline: as §2
Rattus norvegicus [10] = assay: Antiinflammatory activity in ig dosed CFA-induced Sprague-Dawley rat model of arthritis assessed as reduction in IL-1beta level in serum administered daily for 28 days starting from 14 days post-immunization; assay type: functional, organism-based; outline: as §2
Rattus norvegicus [11] = assay: Antiinflammatory activity in ig dosed CFA-induced Sprague-Dawley rat model of arthritis assessed as reduction in IL-6 level in serum administered daily for 28 days starting from 14 days post-immunization; assay type: functional, organism-based; outline: as §2
[12] = molecular target: T2, Nitric oxide synthase, inducible (Mus musculus) (UniProt P29477); assay: Inhibition of iNOS dimerization in LPS-induced mouse RAW264.7 cells at 1 to 4 uM preincubated for 1 hr followed by LPS-stimulation and measured after 24 hrs by immunoblot analysis; assay type: cell-based
T2 sequence (whole entry): T1 sequence (P29477 whole entry)

Rattus norvegicus [13] = assay: Antiarthritic activity in CFA-induced Sprague-Dawley rat arthritic model assessed as inhibition of hind paw swelling at 40 mg/kg, ig administered daily for 28 days starting from 14 days post-immunization and measured on day 30; assay type: functional, organism-based
Outline: (§4)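 Rat adjuvant-induced arthritis. Test agent given intragastrically once daily from day 14 to 28 after adjuvant immunization (40 or 80 mg/kg). Aspirin 50 mg/kg intragastric was the positive control. Hind paw swelling and arthritis index measured every 3 days, with body weight tracked; day 30 also reported. n=5 per group, mean±s.d., Tukey's test.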

[14] = molecular target: T2, Nitric oxide synthase, inducible (Mus musculus); assay: Potency index, ratio of indomethacin IC50 to compound IC50 for inhibition of iNOS in LPS-stimulated mouse RAW264.7 cells; assay type: cell-based
Rattus norvegicus [15] = assay: Antiarthritic activity in Sprague-Dawley rat model of arthritis assessed as decrease in CFA-induced synovial hyperplasia at 40 and 80 mg/kg, ig administered daily for 28 days starting from 14 days post-immunization and measured every 3 days by H and E staining based histopathological analysis; assay type: functional, organism-based; outline: as §3
Rattus norvegicus [16] = assay: Antiarthritic activity in Sprague-Dawley rat model of arthritis assessed as inhibition of CFA-induced inflammatory cell infiltration at 40 and 80 mg/kg, ig administered daily for 28 days starting from 14 days post-immunization and measured every 3 days by H and E staining based histopathological analysis; assay type: functional, organism-based; outline: as §3
[17] = Toxicity in Sprague-Dawley rat model of CFA-induced arthritis assessed as reduction in body weight loss at 40 to 80 mg/kg, ig administered daily for 28 days starting from 14 days post-immunization and measured on day 30; assay type: organism-based; settings: in vivo, po; outline: as §4
Rattus norvegicus [18] = assay: Antiarthritic activity in Sprague-Dawley rat model of arthritis assessed as effect on CFA-induced synovial hyperplasia at 50 mg/kg, ig administered daily for 28 days starting from 14 days post-immunization and measured every 3 days by H and E staining based histopathological analysis; assay type: functional, organism-based; outline: as §3
Rattus norvegicus [19] = assay: Antiinflammatory activity in CFA-induced Sprague-Dawley rat model of arthritis assessed as reduction in IL-1beta level in serum at 50 mg/kg, ig administered daily for 28 days starting from 14 days post-immunization; assay type: functional, organism-based; outline: as §2
Rattus norvegicus [20] = assay: Antiarthritic activity in CFA-induced Sprague-Dawley rat arthritic model assessed as inhibition of hind paw swelling at 50 mg/kg, ig administered daily for 28 days starting from 14 days post-immunization and measured on day 30; assay type: functional, organism-based; outline: as §4
Rattus norvegicus [21] = assay: Antiinflammatory activity in CFA-induced Sprague-Dawley rat model of arthritis assessed as reduction in TNF-alpha level in serum at 50 mg/kg, ig administered daily for 28 days starting from 14 days post-immunization; assay type: functional, organism-based; outline: as §2
Rattus norvegicus [22] = assay: Antiinflammatory activity in CFA-induced Sprague-Dawley rat model of arthritis assessed as reduction in NO level in serum at 50 mg/kg, ig administered daily for 28 days starting from 14 days post-immunization; assay type: functional, organism-based; outline: as §2
Rattus norvegicus [23] = assay: Antiinflammatory activity in CFA-induced Sprague-Dawley rat model of arthritis assessed as reduction in IL-6 level in serum at 50 mg/kg, ig administered daily for 28 days starting from 14 days post-immunization; assay type: functional, organism-based; outline: as §2
Rattus norvegicus [24] = assay: Antiarthritic activity in Sprague-Dawley rat model of arthritis assessed as inhibition of CFA-induced cartilage destruction at 50 mg/kg, ig administered daily for 28 days starting from 14 days post-immunization and measured every 3 days by H and E staining based histopathological analysis; assay type: functional, organism-based; outline: as §3
Rattus norvegicus [25] = assay: Antiarthritic activity in Sprague-Dawley rat model of arthritis assessed as inhibition of CFA-induced inflammatory cell infiltration at 50 mg/kg, ig administered daily for 28 days starting from 14 days post-immunization and measured every 3 days by H and E staining based histopathological analysis; assay type: functional, organism-based; outline: as §3
[26] = Mus musculus, RAW264.7, read-out: IC50

IC50 ([3]; read-out: IC50) [µM]	IC50 (RAW264.7 [5]; [26]) [µM]	Structure (SMILES)	IC50 (RAW264.7 [1]) [µM]	inhibition at 10 µM (RAW264.7 [2]) [%]	IC50 (RAW264.7 [4]) [µM]	other results
10.2	15.8	CCCc1nn(C)c2c(Nc3ccc(C(=O)O)cc3)nc(-c3cc(OC)c(OC)c(OC)c3)nc12	> 50	44.9	> 50	–
2.6	6.04	CCCc1nn(C)c2c(NCCc3ccc(Cl)cc3)nc(/C=C/c3ccco3)nc12	> 50	79.2	> 50	–
–	–	CCCc1nn(C)c2c(Nc3ccccc3)nc(/C=C/c3ccccc3)nc12	> 50	4.9	> 50	IC50 [3]: Not Active; IC50 (RAW264.7 [5]; raw264.7): Not Active
7.26	10.8	CCCc1nn(C)c2c(NC(C)C)nc(-c3cc(OC)c(OC)c(OC)c3)nc12	> 50	51.9	> 50	–
5.23	13.7	CCCc1nn(C)c2c(N3CCC(O)CC3)nc(/C=C/c3cc(OC)c(OC)c(OC)c3)nc12	> 50	45.3	> 50	–
1.12	3.17	CCCc1nn(C)c2c(NC(C)C)nc(/C=C/c3cc(OC)c(OC)c(OC)c3)nc12	> 50	90.4	> 50	Activity (Rattus norvegicus [6]): Dose-dependent effect; inhibition (RAW264.7 [7]): inactive; Activity (Rattus norvegicus [8]): Active; Activity (Rattus norvegicus [9]): Dose-dependent effect; Activity (Rattus norvegicus [10]): Dose-dependent effect; Activity (Rattus norvegicus [11]): Dose-dependent effect; inhibition [12]: Active; inhibition (Rattus norvegicus [13]): Active; Ratio IC50 [14]: 22; Activity (Rattus norvegicus [15]): Active; Activity (Rattus norvegicus [16]): Active; Activity [17]: Non-Toxic
5.31	22.1	CCCc1nn(C)c2c(NCC(C)C)nc(/C=C/c3ccccc3)nc12	> 50	33.3	> 50	–
4.25	9.26	CCCc1nn(C)c2c(NCc3ccc(Cl)cc3)nc(/C=C/c3ccco3)nc12	> 50	56.4	> 50	–
8.46	12.2	CCCc1nn(C)c2c(NC(C)C)nc(/C=C/c3ccccc3)nc12	> 50	53.9	> 50	–
–	–	CC(=O)Oc1ccccc1C(=O)O	–	–	–	Activity (Rattus norvegicus [18]): Active; Activity (Rattus norvegicus [19]): Active; Activity (Rattus norvegicus [20]): Active; Activity (Rattus norvegicus [21]): Active; Activity (Rattus norvegicus [22]): Active; Activity (Rattus norvegicus [23]): Active; Activity (Rattus norvegicus [24]): Active; Activity (Rattus norvegicus [25]): Active
24.9	–	COc1ccc2c(c1)c(CC(=O)O)c(C)n2C(=O)c1ccc(Cl)cc1 [INDOMETHACIN]	> 50	59.2	> 50	–
–	–	CCCc1nn(C)c2c(N3CCCC3)nc(-c3cc(OC)c(OC)c(OC)c3)nc12	> 50	3.1	> 50	IC50 [3]: Not Active; IC50 (RAW264.7 [5]; raw264.7): Not Active
